Assay results: ChEMBL document CHEMBL4680111, “Target Validation and Identification of Novel Boronate Inhibitors of the Plasmodium falciparum Proteasome” (J Med Chem, 2018)
pIC50: −log10 of the molar value. Each block holds one compound with its values, some of them ahead of it. The source made the active and inactive calls. The calls are words filed in the database; no cut-off is given here.

What was measured:
Plasmodium falciparum [1] = test: Inhibition of Plasmodium falciparum 20S proteasome beta 2 subunit trypsin-like activity using fluorogenic peptide Ac-WLR-AMC as substrate in presence of PA28alpha at 0.8 uM measured over 5 hrs by fluorescence microplate reader assay
Plasmodium falciparum [2] = test: Inhibition of Plasmodium falciparum 20S proteasome beta 5 subunit chymotrypsin-like activity using fluorogenic peptide Ac-WLA-AMC as substrate in presence of PA28alpha at 0.8 uM measured over 5 hrs by fluorescence microplate reader assay
Plasmodium falciparum [3] = test: Inhibition of Plasmodium falciparum 20S proteasome beta 1 subunit caspase-like activity using fluorogenic peptide Ac-nLPnLD-AMC as substrate in presence of PA28alpha at 0.8 uM measured over 5 hrs by fluorescence microplate reader assay
[4] = Inhibition of Plasmodium falciparum 20S proteasome beta 2 subunit trypsin-like activity using fluorogenic peptide Ac-WLR-AMC as substrate in presence of PA28alpha incubated for 1 to 2 hrs by fluorescence microplate reader assay
[5] = Inhibition of Plasmodium falciparum 20S proteasome beta 5 subunit chymotrypsin-like activity using fluorogenic peptide Ac-WLA-AMC as substrate in presence of PA28alpha incubated for 1 to 2 hrs by fluorescence microplate reader assay
[6] = Inhibition of Plasmodium falciparum 20S proteasome beta 1 subunit caspase-like activity using fluorogenic peptide Ac-nLPnLD-AMC as substrate in presence of PA28alpha incubated for 1 to 2 hrs by fluorescence microplate reader assay
Plasmodium falciparum [7] = test: Antiplasmodial activity against sorbitol synchronized ring stage Plasmodium falciparum 3D7 assessed as reduction in parasitemia incubated for 72 hrs by Syto-61 staining dye based flow cytometry analysis; format: functional; conditions: read-out: LD50 (the source's name)
In short: (§1)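 Sorbitol-treated ring-stage parasites in O+ human erythrocytes were incubated with compound for 72 h, and viability was read in the second cycle. Read-out was Syto-61 (2 µM) flow cytometry of parasitemia, normalized to untreated and 2 µM DHA-killed controls. Mean ± SEM of three independent experiments.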

Plasmodium falciparum [8] = test: Antiplasmodial activity against DHA-resistant and sorbitol synchronized ring stage forms of Plasmodium falciparum Cam3.II^R539T expressing K13 mutant assessed as reduction in parasitemia incubated for 3 hrs by pulse exposure based Syto-61 staining dye based flow cytometry analysis; format: functional; conditions: read-out: LD50 (the source's name)
In short: (§2)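 Tightly synchronized early-ring parasites (1-3 h post-invasion) exposed to compound for 3 h, then viability assessed in the next cycle. Cells stained with 2 µM Syto-61 and parasitemia read by flow cytometry, normalized to untreated and kill controls (2 µM DHA, 48-72 h). Mean ± SEM of three independent experiments.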

Plasmodium falciparum [9] = test: Antiplasmodial activity against DHA-sensitive and sorbitol synchronized ring stage forms of Plasmodium falciparum Cam3.II^rev expressing K13 wild-type genotype assessed as reduction in parasitemia incubated for 3 hrs by pulse exposure based Syto-61 staining dye based flow cytometry analysis; format: functional; conditions: read-out: LD50 (the source's name); in short: as §2
Plasmodium falciparum [10] = test: Inhibition of proteasome in Plasmodium falciparum trophozoite stage transfected with GFP-DD assessed as reduction in GFP-DD fusion protein degradation at 0.02 to 0.5 uM incubated for 3 hrs in absence of Shield-1 by Western blot analysis; conditions: dose 0.02-0.5 µM
In short: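 GFP-DD reporter parasites were held in Shield-1 for 24 h, washed out, then treated as trophozoites (5% hematocrit, 5% parasitemia) with compound for 3 h at 37°C. […] Representative of four independent experiments.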

Plasmodium falciparum [11] = test: Antiplasmodial activity against sorbitol synchronized ring stage bortezomib-resistant Plasmodium falciparum 3D7 clone B1a assessed as reduction in parasitemia incubated for 72 hrs by Syto-61 staining dye based flow cytometry analysis; format: functional; conditions: read-out: LD50 (the source's name); in short: as §1
Plasmodium falciparum [12] = test: Antiplasmodial activity against sorbitol synchronized ring stage bortezomib-resistant Plasmodium falciparum 3D7 clone B2a assessed as reduction in parasitemia incubated for 72 hrs by Syto-61 staining dye based flow cytometry analysis; format: functional; conditions: read-out: LD50 (the source's name); in short: as §1
[13] = tested on: Plasmodium falciparum 3D7; test: Inhibition of 20S proteasome beta 5 subunit from bortezomib resistant Plasmodium falciparum 3D7 trophozoite infected erythrocytes assessed as inhibition of BMV037 probe labeling at 1 to 10 uM incubated for 1 hr by SDS-PAGE analysis; conditions: dose 1-10 µM
[14] = tested on: Plasmodium falciparum 3D7; test: Inhibition of 20S proteasome beta 1 subunit from bortezomib resistant Plasmodium falciparum 3D7 trophozoite infected erythrocytes assessed as inhibition of BMV037 probe labeling at 1 to 10 uM incubated for 1 hr by SDS-PAGE analysis; conditions: dose 1-10 µM
[15] = biological target: T1, Proteasome component C5 (Homo sapiens) (UniProt P20618); test: Inhibition of human 20S constitutive proteasome beta 1 subunit assessed as inhibition of BMV037 probe labeling at 1 to 10 uM incubated for 1 hr by SDS-PAGE analysis; conditions: dose 1-10 µM
T1 sequence (whole entry): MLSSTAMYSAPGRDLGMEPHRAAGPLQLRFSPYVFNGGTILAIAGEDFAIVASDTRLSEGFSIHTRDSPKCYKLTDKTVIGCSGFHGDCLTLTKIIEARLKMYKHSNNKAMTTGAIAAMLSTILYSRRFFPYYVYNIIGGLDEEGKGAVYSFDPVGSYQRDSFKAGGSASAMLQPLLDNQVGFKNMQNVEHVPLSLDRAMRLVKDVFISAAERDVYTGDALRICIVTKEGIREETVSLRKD
In short: (§3)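 Purified human constitutive 20S (20 nM) was treated with compound at 37°C for 1 h, then labelled with 10 µM BMV037 at 37°C for 2 h. Samples were run on 10% Bis-Tris gel with MOPS buffer, and active subunits were detected by Cy5 fluorescence scan.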

[16] = biological target: T2, Proteasome Macropain subunit MB1 (Homo sapiens) (UniProt P28074); test: Inhibition of human 20S constitutive proteasome beta 5 subunit assessed as inhibition of BMV037 probe labeling at 1 to 10 uM incubated for 1 hr by SDS-PAGE analysis; conditions: dose 1-10 µM; in short: as §3
T2 sequence (whole entry): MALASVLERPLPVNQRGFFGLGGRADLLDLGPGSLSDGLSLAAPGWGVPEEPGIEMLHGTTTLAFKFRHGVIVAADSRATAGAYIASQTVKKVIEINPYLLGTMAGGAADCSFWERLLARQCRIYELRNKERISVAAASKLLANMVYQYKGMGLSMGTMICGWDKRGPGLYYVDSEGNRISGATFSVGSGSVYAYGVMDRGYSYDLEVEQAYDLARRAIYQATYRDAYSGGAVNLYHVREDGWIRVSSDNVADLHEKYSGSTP

[17] = biological target: T3, Proteasome subunit beta type-9 (Homo sapiens) (UniProt P28065); test: Inhibition of human 20S immunoproteasome beta 1 subunit assessed as inhibition of BMV037 probe labeling at 1 to 10 uM incubated for 1 hr by SDS-PAGE analysis; conditions: dose 1-10 µM
T3 sequence (whole entry): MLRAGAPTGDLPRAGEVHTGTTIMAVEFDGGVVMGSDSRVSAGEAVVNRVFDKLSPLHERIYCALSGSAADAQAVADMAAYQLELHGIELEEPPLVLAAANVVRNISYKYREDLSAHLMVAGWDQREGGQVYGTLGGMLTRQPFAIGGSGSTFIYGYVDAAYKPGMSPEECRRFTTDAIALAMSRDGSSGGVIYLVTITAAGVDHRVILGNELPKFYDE
In short: (§4)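 Purified human immuno-20S (20 nM) was incubated with compound at 37°C for 1 h, then labelled with 10 µM BMV037 at 37°C for 2 h. Samples were run on 4-12% Bis-Tris gel with MES buffer, and active subunits were visualised by Cy5 fluorescence.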

[18] = biological target: T4, Proteasome subunit beta type-8 (Homo sapiens) (UniProt P28062); test: Inhibition of human 20S immunoproteasome beta 5 subunit assessed as inhibition of BMV037 probe labeling at 1 to 10 uM incubated for 1 hr by SDS-PAGE analysis; conditions: dose 1-10 µM; in short: as §4
T4 sequence (whole entry): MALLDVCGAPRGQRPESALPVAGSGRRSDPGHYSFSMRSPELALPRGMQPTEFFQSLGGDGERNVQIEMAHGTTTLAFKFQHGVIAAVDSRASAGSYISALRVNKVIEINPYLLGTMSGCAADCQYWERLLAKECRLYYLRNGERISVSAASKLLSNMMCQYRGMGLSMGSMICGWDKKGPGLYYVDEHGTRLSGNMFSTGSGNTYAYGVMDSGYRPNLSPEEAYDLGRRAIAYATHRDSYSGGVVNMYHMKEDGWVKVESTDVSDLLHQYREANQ

[19] = biological target: T5, Proteasome subunit beta type-6 (Homo sapiens, UniProt P28072); test: Inhibition of human 20S constitutive proteasome beta 1 subunit caspase-like activity using fluorogenic peptide Ac-nLPnLD-AMC as substrate in presence of PA28alpha incubated for 1 to 2 hrs by fluorescence microplate reader assay
T5 sequence (P28072 whole entry): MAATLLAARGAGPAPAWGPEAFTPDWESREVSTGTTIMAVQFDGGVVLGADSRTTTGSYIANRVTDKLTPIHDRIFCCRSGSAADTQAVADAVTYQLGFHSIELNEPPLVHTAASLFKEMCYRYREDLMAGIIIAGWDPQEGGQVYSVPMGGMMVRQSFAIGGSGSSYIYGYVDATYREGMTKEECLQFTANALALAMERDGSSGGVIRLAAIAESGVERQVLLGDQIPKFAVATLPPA

[20] = biological target: T6, Proteasome subunit beta type-7 (Homo sapiens, UniProt Q99436); test: Inhibition of human 20S constitutive proteasome beta 2 subunit trypsin-like activity using fluorogenic peptide Ac-WLR-AMC as substrate in presence of PA28alpha incubated for 1 to 2 hrs by fluorescence microplate reader assay
T6 sequence (Q99436 whole entry): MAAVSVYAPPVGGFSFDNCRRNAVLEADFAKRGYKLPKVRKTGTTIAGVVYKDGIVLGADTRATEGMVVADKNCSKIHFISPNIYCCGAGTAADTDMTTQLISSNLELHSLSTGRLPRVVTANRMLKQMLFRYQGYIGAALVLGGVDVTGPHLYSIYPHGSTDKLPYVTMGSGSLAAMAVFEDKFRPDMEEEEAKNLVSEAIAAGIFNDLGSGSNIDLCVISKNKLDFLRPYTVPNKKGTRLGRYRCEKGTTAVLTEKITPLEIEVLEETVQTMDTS

[21] = biological target: T7, Proteasome Macropain subunit MB1 (Homo sapiens, UniProt P28074); test: Inhibition of human 20S constitutive proteasome beta 5 subunit chymotrypsin-like activity using fluorogenic peptide Ac-WLA-AMC as substrate in presence of PA28alpha incubated for 1 to 2 hrs by fluorescence microplate reader assay
T7 sequence (P28074 whole entry): T2 sequence (whole entry)

[22] = biological target: T8, Proteasome subunit beta type-9 (Homo sapiens, UniProt P28065); test: Inhibition of human 20S immunoproteasome beta 1 subunit caspase-like activity using fluorogenic peptide Ac-nLPnLD-AMC as substrate in presence of PA28alpha incubated for 1 to 2 hrs by fluorescence microplate reader assay
T8 sequence (P28065 whole entry): T3 sequence (whole entry)

[23] = biological target: T9, Proteasome subunit beta type-10 (Homo sapiens, UniProt P40306); test: Inhibition of human 20S immunoproteasome beta 2 subunit trypsin-like activity using fluorogenic peptide Ac-WLR-AMC as substrate in presence of PA28alpha incubated for 1 to 2 hrs by fluorescence microplate reader assay
T9 sequence (P40306 whole entry): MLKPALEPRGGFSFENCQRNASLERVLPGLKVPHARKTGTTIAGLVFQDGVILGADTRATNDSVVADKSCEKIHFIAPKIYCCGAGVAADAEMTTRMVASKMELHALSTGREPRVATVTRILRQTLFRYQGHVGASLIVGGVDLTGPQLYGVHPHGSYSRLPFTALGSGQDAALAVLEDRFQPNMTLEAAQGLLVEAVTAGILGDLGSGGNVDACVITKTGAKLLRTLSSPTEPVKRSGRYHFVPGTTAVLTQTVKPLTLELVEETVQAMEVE

[24] = biological target: T10, Proteasome subunit beta type-8 (Homo sapiens, UniProt P28062); test: Inhibition of human 20S immunoproteasome beta 5 subunit chymotrypsin-like activity using fluorogenic peptide Ac-WLA-AMC as substrate in presence of PA28alpha incubated for 1 to 2 hrs by fluorescence microplate reader assay
T10 sequence (P28062 whole entry): T4 sequence (whole entry)

[25] = Selectivity index, ratio of LD50 for cytotoxicity against human HepG2 cells to LD50 for antiplasmodial activity against Plasmodium falciparum 3D7 sorbitol-treated ring stage; format: toxicity, cell-based; conditions: read-out: Selectivity Index
[26] = tested on: Plasmodium falciparum 3D7; test: Inhibition of 20S proteasome beta 5 subunit in bortezomib-resistant Plasmodium falciparum 3D7 assessed as inhibition of BMV037 probe labeling at 1 to 10 uM incubated for 1 hr by SDS-PAGE analysis; conditions: dose 1-10 µM

inhibition (Plasmodium falciparum [1]): Active
inhibition (Plasmodium falciparum [2]): Active
inhibition (Plasmodium falciparum [3]): inactive
SMILES: CC(C)C[C@H](NC(=O)[C@H](CCc1ccccc1)NC(=O)CN1CCOCC1)C(=O)N[C@@H](Cc1ccccc1)C(=O)N[C@@H](CC(C)C)C(=O)[C@@]1(C)CO1

SMILES: CC(C)C[C@H](NC(=O)[C@H](Cc1ccccc1)NC(=O)c1cnccn1)B(O)O [BORTEZOMIB]
pIC50 [4]: 5.80
pIC50 [5]: 7.28
pIC50 [6]: 6.49
LC50 (Plasmodium falciparum [7]): 60 nM
LC50 (Plasmodium falciparum [8]): 120 nM
LC50 (Plasmodium falciparum [9]): 180 nM
inhibition (Plasmodium falciparum [10]): Active
LC50 (Plasmodium falciparum [11]): 1300 nM
LC50 (Plasmodium falciparum [12]): 1100 nM
inhibition [13]: Active
inhibition [14]: Active
inhibition [15]: Active
inhibition [16]: Active
inhibition [17]: Active
inhibition [18]: Active

SMILES: CC(=O)N1CCC[C@H]1C(=O)N[C@@H](C)C(=O)N[C@@H](CC(C)C)B(O)O
pIC50 [4]: < 5.00
pIC50 [5]: 5.54
pIC50 [6]: 5.52
pIC50 [19]: 6.49
pIC50 [20]: < 5.00
pIC50 [21]: 7.01
pIC50 [22]: 7.89
pIC50 [23]: < 5.00
pIC50 [24]: 7.20
LC50 (Plasmodium falciparum [7]): 160 nM
selectivity ratio [25]: 15
LC50 (Plasmodium falciparum [8]): 1500 nM
LC50 (Plasmodium falciparum [9]): 1800 nM
inhibition [26]: inactive
